Assay results: ChEMBL document CHEMBL1122910, “Syntheses and evaluation as antifolates of MTX analogues derived from 2, omega-diaminoalkanoic acids” (J Med Chem, 1985)

What was measured:
L1210 [1] = test: Inhibition of L1210 cell growth in mice.; format: functional, cell-based; settings: Mus musculus
Epithelial cell line = test: (§1) In vitro antitumor activity against epithelial cell line.; format: functional, Mus musculus
L1210 [2] = test: (§2) In vitro antitumor activity against L1210 cell line.; format: functional, Mus musculus
Dihydrofolate reductase = target: T1, Dihydrofolate reductase (Mus musculus, UniProt P00375); test: In vitro inhibitory activity against Dihydrofolate reductase in L1210 cell in mice; format: cell-based
T1 sequence (P00375 whole entry): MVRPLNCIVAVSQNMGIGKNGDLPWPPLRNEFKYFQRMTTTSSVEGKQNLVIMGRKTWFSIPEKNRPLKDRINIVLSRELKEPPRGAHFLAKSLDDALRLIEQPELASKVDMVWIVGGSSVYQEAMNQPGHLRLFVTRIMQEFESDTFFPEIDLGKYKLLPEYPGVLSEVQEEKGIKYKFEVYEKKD

CCRF S-180 = test: In vitro antitumor activity against S180 cell line.; format: functional, Mus musculus
Mus musculus [3] = test: Antitumor activity in mice with L1210 Leukemia and weight at termination of the therapy was reported for 3 mice x 2 experiments at a dose of 144 mg/kg.; format: functional
Mus musculus [4] = test: Antitumor activity in mice with L1210 Leukemia and percentage increase in life span was reported for 3 mice x 2 experiments at a dose of 144 mg/kg; format: functional
How it was run: (§3)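 L1210 leukemia-bearing mice dosed on a q2d × 5 schedule. Untreated controls were 5 mice × 12 experiments. Read-outs were MST (days ± SD), % ILS versus control, and body weight at termination (g ± SD).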

L1210 [5] = test: as §2; format: functional, cell-based; settings: Mus musculus
Ehrlich [6] = test: In vitro antitumor activity against Erlich cell line.; format: functional, Mus musculus
Mus musculus [7] = test: Antitumor activity in mice with L1210 Leukemia and […] (MST) in days was reported for 3 mice x 2 experiments at a dose of 144 mg/kg.; format: functional; how it was run: as §3
Mus musculus [8] = test: Antitumor activity in mice with L1210 Leukemia and […] (MST) in days was reported for 3 mice x 2 experiments at a dose of 432 mg/Kg.; format: functional; how it was run: as §3
Mus musculus [9] = test: Antitumor activity in mice with L1210 Leukemia and weight at termination of the therapy was reported for 3 mice x 2 experiments at a dose of 432 mg/Kg.; format: functional
Mus musculus [10] = test: Antitumor activity in mice with L1210 Leukemia and percentage increase in life span was reported for 3 mice x 2 experiments at a dose of 432 mg/Kg; format: functional; how it was run: as §3
L1210 [11] = test: Antitumor activity against L1210 cell line as cell membrane transport activity; format: functional, Mus musculus
P388 = test: In vivo antitumor activity as increase in life span in mice with P388 10E6 tumor cell implanted intraperitoneally; format: functional, Mus musculus
L1210 [12] = test: Antitumor activity L1210 cell line as cell membrane transport activity; format: functional, cell-based; settings: Mus musculus
[13] = In vitro antitumor activity against S180 cells.; format: functional, Mus musculus, CCRF S-180
Epithelial cell = test: as §1; format: functional, Mus musculus
Mus musculus [14] = test: Antitumor activity in mice with L1210 Leukemia and percentage increase in life span was reported for 5 mice x 12 experiments at a dose of 15 mg/Kg
Mus musculus [15] = test: Antitumor activity in mice with L1210 Leukemia and weight at termination of the therapy was reported for 5 mice x 12 experiments at a dose of 15 mg/kg.; format: functional
Ehrlich [16] = test: In vitro antitumor activity against Erlich cell line,; format: functional, Mus musculus
Mus musculus [17] = species: Mus musculus; test: Antitumor activity against L1210 cell […]; format: functional
L1210 [18] = test: In vivo antitumor activity as increase in life span in mice with L1210 10E6 tumor cell implanted intraperitoneally; optimal dose is 12 mg/kg.; format: functional; settings: Mus musculus, L1210, ip, route intraperitoneal
L1210 [19] = test: In vivo antitumor activity as increase in life span in mice with L1210 10E6 tumor cell implanted intraperitoneally; optimal dose is 768 mg/kg.; format: functional; settings: Mus musculus, L1210, ip, route intraperitoneal

Row | Structure (SMILES) | IC50 (L1210 [1]) | Ki (Dihydrofolate reductase) | Influx Ki (L1210 [11]) | Efflux Ki (L1210 [12]) | other results
1 | CN(Cc1cnc2nc(N)nc(N)c2n1)c1ccc(C(=O)NC(CCCNC(=O)OC(C)(C)C)C(=O)O)cc1 (stereo not given) | 97 nM |  |  |  | 
2 | CN(Cc1cnc2nc(N)nc(N)c2n1)c1ccc(C(=O)NC(CNC(=O)OC(C)(C)C)C(=O)O)cc1 (stereo not given) | 440 nM |  |  |  | 
3 | CNC(=O)NCC(NC(=O)c1ccc(N(C)Cc2cnc3nc(N)nc(N)c3n2)cc1)C(=O)O (stereo not given) | 34.3 nM | 14.2 nM |  |  | Influx Ki (Epithelial cell line): >500000 nM; Influx Ki (L1210 [2]): 16700 nM; Influx Ki (CCRF S-180): 19700 nM; Weight (Mus musculus [3]): 20 g; ILS at 144 mg/kg (Mus musculus [4]): 12%; Efflux Ki (L1210 [5]): 0.27 min⁻¹; Influx Ki (Ehrlich [6]): 13400 nM; MST (Mus musculus [7]): 7 days
4 | CN(Cc1cnc2nc(N)nc(N)c2n1)c1ccc(C(=O)NC(CCN)C(=O)O)cc1 (stereo not given) | 1360 nM |  |  |  | 
5 | CN(Cc1cnc2nc(N)nc(N)c2n1)c1ccc(C(=O)NC(CCNC(=O)OC(C)(C)C)C(=O)O)cc1 (stereo not given) | 333 nM |  |  |  | 
6 | CN(Cc1cnc2nc(N)nc(N)c2n1)c1ccc(C(=O)NC(CNC(N)=O)C(=O)O)cc1 (stereo not given) | 9.4 nM | 35 nM |  |  | MST (Mus musculus [8]): 16.3 days; Weight (Mus musculus [9]): 16 g; Influx Ki (Epithelial cell line): >500000 nM; ILS at 432 mg/kg (Mus musculus [10]): 129%; Influx Ki (L1210 [2]): 11600 nM; Influx Ki (CCRF S-180): 11600 nM; Efflux Ki (L1210 [5]): 0.25 min⁻¹; Influx Ki (Ehrlich [6]): 12500 nM
7 | CCOC(=O)C(CNC(=O)N(C)N=O)NC(=O)c1ccc(N(C)Cc2cnc3nc(N)nc(N)c3n2)cc1 (stereo not given) | 3650 nM | 6.35 nM | 42400 nM | 0.298 min⁻¹ | ILS (P388): 58%
8 | CN(Cc1cnc2nc(N)nc(N)c2n1)c1ccc(C(=O)NC(CNC(=O)NC(CCC(=O)O)C(=O)O)C(=O)O)cc1 (stereo not given) | 200 nM | 0.00471 nM | 16400 nM | 0.234 min⁻¹ | 
9 | CN(Cc1cnc2nc(N)nc(N)c2n1)c1ccc(C(=O)NC(CCNC(N)=O)C(=O)O)cc1 (stereo not given) | 21.8 nM | 0.004 nM |  |  | MST (Mus musculus [8]): 9.3 days; Weight (Mus musculus [9]): 21.6 g; Influx Ki (Epithelial cell line): >500000 nM; ILS at 432 mg/kg (Mus musculus [10]): 33%; Influx Ki [13]: 24600 nM; Influx Ki (L1210 [2]): 17300 nM; Efflux Ki (L1210 [5]): 0.19 min⁻¹; Influx Ki (Ehrlich [6]): 15900 nM
10 | CN(Cc1cnc2nc(N)nc(N)c2n1)c1ccc(C(=O)NC(CN)C(=O)O)cc1 (stereo not given) | 1030 nM |  |  |  | 
11 | CN(Cc1cnc2nc(N)nc(N)c2n1)c1ccc(C(=O)NC(CCCN)C(=O)O)cc1 (stereo not given) | 507 nM |  |  |  | 
12 | CN(Cc1cnc2nc(N)nc(N)c2n1)c1ccc(C(=O)N[C@@H](CCC(=O)O)C(=O)O)cc1 [METHOTREXATE] | 3.28 nM |  | 4570 nM | 0.203 min⁻¹ | Influx Ki (Epithelial cell): 339000 nM; ILS at 15 mg/kg (Mus musculus [14]): 152%; Weight (Mus musculus [15]): 19.8 g; Effllux (L1210 [2]): 0.23 min⁻¹; Influx Ki (L1210 [2]): 3700 nM; Influx Ki (CCRF S-180): 11400 nM; Influx Ki (Ehrlich [16]): 10100 nM; IC50 (Mus musculus [17]): 3.28 nM; ILS at 12 mg/kg (L1210 [18]): 173%
13 | CN(Cc1cnc2nc(N)nc(N)c2n1)c1ccc(C(=O)NC(CNC(=O)c2ccc(Cl)cc2)C(=O)O)cc1 (stereo not given) | 11.9 nM | 0.00498 nM | 7430 nM | 0.255 min⁻¹ | 
14 | CN(Cc1cnc2nc(N)nc(N)c2n1)c1ccc(C(=O)NC(CCNC(=O)c2ccc(Cl)cc2)C(=O)O)cc1 (stereo not given) | 27.3 nM | 0.00642 nM | 4670 nM | 1.21 min⁻¹ | 
15 | CCOC(=O)C(CNC(=O)N(CCCl)N=O)NC(=O)c1ccc(N(C)Cc2cnc3nc(N)nc(N)c3n2)cc1 (stereo not given) | 2900 nM | 3.24 nM | 46900 nM | 0.202 min⁻¹ | ILS (P388): 113%
16 | CN(Cc1cnc2nc(N)nc(N)c2n1)c1ccc(C(=O)NC(CCCNC(=O)c2ccc(Cl)cc2)C(=O)O)cc1 (stereo not given) | 1.71 nM | 0.00531 nM | 4320 nM | 0.437 min⁻¹ | ILS at 768 mg/kg (L1210 [19]): 104%
